Data: ChEMBL document CHEMBL5532752, “Integrating a quinone substructure into histone deacetylase inhibitors to cope with Alzheimer's disease and cancer” (RSC Med Chem, 2024)

Columns and labels:
Assay type in all cases: functional
SH-SY5Y [1] = experiment: Cytotoxicity against human SH-SY5Y cells assessed as reduction in cell viability incubated for 24 hrs by MUH reagent based spectrophotometric analysis
SH-SY5Y [2] = experiment: Cytotoxicity against human SH-SY5Y cells assessed as reduction in cell viability incubated for 48 hrs by MUH reagent based spectrophotometric analysis
SH-SY5Y [3] = experiment: Cytotoxicity against human SH-SY5Y cells assessed as reduction in cell viability incubated for 72 hrs by MUH reagent based spectrophotometric analysis
In short: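 SH-SY5Y in DMEM/10% FBS seeded 0.75 × 10⁴ cells/well, after 24 h treated with 0.1–100 μM for 24, 48 or 72 h. Washed, incubated with MUH 0.01 mg/mL in PBS 30 min at 37 °C in the dark; fluorescence ex 330/em 450 nm, normalized to untreated cells. IC50 by nonlinear regression, log(inhibitor) vs normalized response.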

SMILES	IC50 (SH-SY5Y [1])	IC50 (SH-SY5Y [2])	IC50 (SH-SY5Y [3])
O=C(NO)c1ccc(CNC2=CC(=O)c3ccccc3C2=O)cc1	39 µM	8.67 µM	7.74 µM
CC1=C(NCCCCCC(=O)NO)C(=O)c2ccccc2C1=O	178 µM	84.4 µM	53 µM
O=C(CCCCCNC1=CC(=O)c2ccccc2C1=O)NO	80 µM	26.9 µM	22.5 µM
CC1=C(NCc2ccc(C(=O)NO)cc2)C(=O)c2ccccc2C1=O	39 µM	19.8 µM	14 µM
Nc1ccccc1NC(=O)c1ccc(CNC2=CC(=O)c3ccccc3C2=O)cc1	59.5 µM	8.53 µM	4.42 µM
O=C(CS)NCCCCNC1=CC(=O)c2ccccc2C1=O	> 100 µM	> 100 µM	> 100 µM
